# High-throughput results deposited in PubChem by Sanford-Burnham Center for Chemical Genomics.
# This is a sample that favours compounds with a hit; in the whole collection about 1.9% have one here.
# LMPTP block: blocks human LMPTP phosphatase | P24666 | recombinant LMPTP-A, OMFP fluorogenic substrate, fluorescence intensity | inhibition, % at 20 µM | hit rate 0.22% among 360,000 | AID 651560;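 active means compounds that cut the enzyme signal by at least half of the control window in the single-dose screen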;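 further: plate controls were DMSO wells with enzyme plus substrate for no effect and substrate without enzyme for full effect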
# Target sequence (P24666 whole entry, looked up): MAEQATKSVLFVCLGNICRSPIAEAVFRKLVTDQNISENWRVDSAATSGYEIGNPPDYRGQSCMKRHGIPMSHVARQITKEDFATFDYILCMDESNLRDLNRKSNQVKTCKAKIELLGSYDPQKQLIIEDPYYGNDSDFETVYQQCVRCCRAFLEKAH
#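 Assay system: LMPTP-A enzyme. Input: 0.625 nM LMPTP-A final. Probe or stimulus: 400 µM OMFP. Compound dosing: single 20 µM dose. Schedule: 50 min dark incubation at room temperature. Detection: fluorescence intensity of OMFP turnover product. Read-out: percent inhibition versus substrate-only and uninhibited controls. Benchmarks: no-enzyme low control, uninhibited high control.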
# Scp-1 inhibitor: blocks human Scp-1 phosphatase activity | Q9GZU7 | Recombinant Scp1, phosphopeptide, malachite green phosphate absorbance | hit rate 0.88% among 340,000 | inhibition, % at 20 µM;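 active means inhibition above about 50% at 20 µM, limit read from the data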;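 further: plate controls were DMSO wells with enzyme for no effect and wells lacking enzyme for full effect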
# Target sequence (Q9GZU7 76-261 limits assumed): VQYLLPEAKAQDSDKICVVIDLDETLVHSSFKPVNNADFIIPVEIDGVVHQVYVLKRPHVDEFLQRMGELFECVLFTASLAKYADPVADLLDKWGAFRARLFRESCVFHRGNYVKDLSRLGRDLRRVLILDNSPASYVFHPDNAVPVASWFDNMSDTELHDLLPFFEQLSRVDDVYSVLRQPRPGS
#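 Test system: SCP-1 phosphatase catalytic domain, residues 76-261 | Compound dosing: One concentration, 20 µM, with 1.0% DMSO | Schedule: 45 min room-temperature reaction, 5 min colour, 30 min stabiliser | Detection: Absorbance at 630 nm | Read-out basis: % inhibition of SCP-1 phosphate liberation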
# FAS TE block: FAS thioesterase (human) inhibition. P49327. recombinant FAS-TE, OMFH fluorogenic substrate, fluorescence endpoint. inhibition, % at 15 µM. hit rate 0.67% among 360,000;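 active means compounds whose normalised, plate-corrected inhibition of enzyme fluorescence in the single-dose primary screen is 50% or more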;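 further: 0% = DMSO with enzyme and 100% = substrate without enzyme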
# STEP block: STEP (human) phosphatase inhibition | P54829 | recombinant STEP, OMFP fluorogenic substrate, fluorescence | inhibition, % at 20 µM | hit rate 0.25% among 360,000 | AID 588621;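 active means inhibition at 20 µM, scaled per plate between control wells, above about 37%, limit read from the data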;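 further: 0% = DMSO with enzyme and substrate and 100% = substrate only without enzyme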
#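 medium = Bis-Tris buffer pH 6.0, 2.5 mM DTT, 0.005% Tween 20 | test system = STEP (striatal-enriched tyrosine phosphatase) enzyme, cell-free | measure = normalized % inhibition | compound dosing = 20 µM, 1% DMSO | also added = 25 µM OMFP | schedule = reaction 20 min, ambient temperature | measured by = fluorescence read at 480 nm ex / 540 nm em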
# SUMO1 PPI mod: SUMO1-SIM interaction modulation. P63165. SUMO1 binding to a labelled peptide, TR-FRET, 1 h. inhibition, % at 20 µM. hit rate 0.33% among 360,000; in the data active means inhibition above about 37%
# Target sequence (P63165 whole entry, looked up): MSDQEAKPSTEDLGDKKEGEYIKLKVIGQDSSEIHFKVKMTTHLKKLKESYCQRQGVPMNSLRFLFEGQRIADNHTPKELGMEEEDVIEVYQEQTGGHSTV
# STEP conf: confirmation of human STEP phosphatase inhibitors | recombinant STEP, OMFP fluorogenic substrate, fluorescence | AID 623866 | hit rate 32% among 520 | shares compounds with STEP block | inhibition, % at 20 µM; call rule not given here;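 further: 0% = enzyme with substrate plus DMSO and 100% = substrate without enzyme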
# The depositor's hits bear a star; / = no result shown.
SMILES,LMPTP block,Scp-1 inhibitor,FAS TE block,STEP block,SUMO1 PPI mod,STEP conf
COc1ccc(OC)c(C(=O)c2ccccn2)c1,-1,-12,-2,95*,2,12
CC(OC(=O)c1cccc(S(=O)(=O)Nc2cccc(C(F)(F)F)c2)c1)C(=O)Nc1ccc2c(c1)OCCO2 (configuration not stated),3,-10,19,61*,7,19
CCOC(=O)c1c(C)[nH]c(C(=O)OCC(=O)Nc2ccccc2)c1C,0,-1,-4,-4,1,/
CS(=O)(=O)N(Cc1ccc(C(=O)NCCSc2ccccn2)cc1)c1ccccc1,0,-2,-7,44*,3,-4
CC(=O)Nc1ccc(/C=C2\Sc3ccccc3C2=O)cc1,4,0,-2,43*,19,-1
CCCn1c(SCC(=O)c2c(C)[nH]c(C)c2C(=O)OCC)nc2ccccc21,1,-4,1,59*,4,26
Cc1cccc(C)c1NC(=O)C(c1ccnc2ccccc12)N1CCN(CCN(C)C)CC1 (configuration not stated),-3,/,/,/,0,/
CCOC(=O)CSc1n[nH]c(NC(C)=O)n1,-3,-4,-4,-1,0,/
CC1(C(=O)NS(=O)(=O)c2ccccc2)CCN1C(=O)c1ccc(C2CCCCC2)cc1 (configuration not stated),-2,/,-7,-4,3,/
CC1CCC(NC(=O)CN2C(=O)NC(C)(C)C2=O)CC1 (configuration not stated),-2,0,-7,-2,-1,/
CCCc1cc(=O)oc2c(C)c(OCc3nn[nH]n3)ccc12,-3,-5,20,0,0,/
O=C(O)c1cccc(NC(=S)NC(NC(=O)c2cccc([N+](=O)[O-])c2)C(Cl)(Cl)Cl)c1 (configuration not stated),-1,-8,17,63*,98*,8
CCC(C)(C(=O)NC1CCCC1)N(Cc1cccs1)C(=O)Cc1cccs1 (configuration not stated),1,-9,0,90*,-1,0
OC[C@@H]1CN(Cc2ccc3c(c2)OCO3)C[C@H](n2cnc3c(NCc4ccc(F)cc4)ncnc32)O1,0,/,-1,-3,-3,/
COc1ccccc1NC(=O)Cc1cccs1,0,8,-2,1,0,/
CN1CCc2c(sc(/N=C/c3c[nH]c4ccccc34)c2C(N)=O)C1,67*,-8,-18,51*,92*,0
COc1cc(C)c(NC(=S)Nc2cccc(Cl)c2C)cc1OC,-1,-2,-12,48*,-2,3
O=C(c1cc2ncc(Br)cn2n1)N1CCOCC1,-1,12,-4,0,-5,/
C=CCNc1nc(NCCOc2ccccc2Cl)c2sc(-c3ccccc3)cc2n1,4,/,-95,7,5,/
COc1ccc(/C=C/C(=O)c2ccccc2O)cc1CN1CCOCC1,2,-3,8,52*,1,-10
CN1CCN(C(=S)C(=O)Nc2ccc(Br)cc2)CC1,1,-4,-3,94*,0,77*
O=C(Nc1cccc2nsnc12)c1ccc2c(c1)OCO2,1,-4,1,-2,-20,/
CSc1ccccc1NC(=O)CN(C)C(=O)c1cccc(S(=O)(=O)N(C)C)c1,4,1,-8,49*,-10,8
CN1CCN(C(=S)Nc2ccc(S(N)(=O)=O)cc2)CC1,-3,-2,0,81*,4,39*
Cc1cc(C(=O)O)ccc1-c1ccc(CO)o1,0,11,-8,0,-1,/
SMILES,LMPTP block,Scp-1 inhibitor,FAS TE block,STEP block,SUMO1 PPI mod,STEP conf
O=C1CCCc2c1sc1nc3n(c(=O)c21)CCCCC3,0,-11,-2,45*,-21,-10
Cc1ccccc1/C=N/Nc1nc2ccccc2c(=O)n1O,1,-8,4,76*,-5,20
C/C=C\C(=O)Nc1cccc(C2=NOC3(C2)C[C@@H](C(N)=O)N(C(=O)C2(C)CC2)C3)c1 (some centres not stated),-2,0,-8,0,1,/
CCN1CCN(C(=S)c2ccc(SC)cc2)CC1,0,-13,-7,67*,-1,6
COc1ccc(N2C(=O)CSC23C(=O)Nc2ccccc23)cc1OC (configuration not stated),3,0,-13,48*,6,8
O=C(N/N=C/c1cccnc1)c1ccc(NC(=O)c2ccc(Cl)cc2)cc1,9,3,-8,53*,18,11
CCN(CC)C(=O)c1ccccc1NC(=O)c1ccccc1SC,-2,-3,1,43*,3,5
OCCCNc1c2ccccc2nc2ccccc12,26,-4,-7,-1,-31,/
CC1=NN(c2ccccc2)C(=O)/C1=C/c1ccc(-c2ccc(C)c(C(=O)O)c2)o1,/,5,/,/,/,/
CCOC(=O)c1c(NC(=O)OC)sc(C(=O)N(CC)CC)c1C,1,-3,-5,82*,-3,52*
CSc1ccc(C(=S)N2CCN(Cc3ccccc3)CC2)cc1,-1,-5,17,52*,-3,25
Cc1ccc2nc(NC(=O)c3ccc(S(=O)(=O)N4CCCc5ccccc54)cc3)sc2c1,1,-6,0,121*,1,-5
Clc1cccc(Cl)c1Cn1cnc2c(NCc3ccco3)ncnc21,4,2,-1,0,-3,/
N#Cc1cc2cc3c(cc2nc1N1CCCCC1)OCCO3,3,-5,5,5,-51,/
CCOCc1c(C(=O)OCC(=O)NCc2ccc(F)cc2)oc2ccccc12,0,-5,1,1,3,/
COc1ccc(-c2csc(NC(C)c3nc4cc(C(F)(F)F)ccc4n3CCOCCO)n2)cc1 (configuration not stated),3,-1,12,44*,1,15
Cc1ccc(S(=O)(=O)Nc2ccccc2C(=O)N2CCN(C)CC2)cc1,0,-5,0,4,-6,/
CC(C)(C)NC(=O)C(c1cccc2ccccc12)n1c(=O)c(-c2cc3ccccc3[nH]2)nc2ccccc21 (configuration not stated),4,/,/,/,1,/
O=C(Nc1nc2ccc(F)cc2s1)c1cccc(S(=O)(=O)N2CCc3ccccc32)c1,3,-12,37,-1,1,/
N/C(=N\OC(=O)c1cccc2ccccc12)c1cccc([N+](=O)[O-])c1,10,49,41,62*,-7,24*
CC1(C(=O)Nc2ccc(Cl)c(Cl)c2)CCN1Cc1ccccc1OC(F)F (configuration not stated),4,/,18,2,-5,/
O=C(COC(=O)c1ccc(S(=O)(=O)NCc2ccco2)cc1)NCc1ccc(F)cc1,1,4,-1,-3,2,/
COc1ccc(NC(=O)CC23CC4CC(C2)CC(n2nnc(C)n2)(C4)C3)cc1,-1,-9,2,-2,-7,/
COc1ccc(C(C)(NC(C)=O)c2nc(-c3cc(F)cc(F)c3)cs2)cc1 (configuration not stated),-2,/,12,-2,-1,/
